Measurements reported in ChEMBL document CHEMBL1128440 (J Med Chem, 1995).
Values joined by “and” are separate entries in the source; they are usually repeats but may differ in a detail not shown here. Identical values can stand only once.

How the values were obtained:
Rattus norvegicus [1] = species: Rattus norvegicus; assay: Tissue biodistribution into estrogen-primed immature female rat lung at 1 hr time interval; type: ADME, organism-based; details: in vivo
Outline: (§1)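 Immature female Sprague-Dawley rats (25 days old, ≈50 g, five per time point) primed with estradiol, 5 μg sc daily for 2 days in 50% ethanol/sunflower seed oil, used 24 h after the last injection. The 18F-labeled ligand was given iv by tail vein in 10% ethanol/saline. Decapitated at 1 or 3 h; blood and organs weighed and gamma-counted. Reported as %ID/g ± SD, n = 5.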

Rattus norvegicus [2] = species: Rattus norvegicus; assay: Tissue biodistribution into estrogen-primed immature female rat bone at 1 hr low time interval; type: ADME, organism-based, Bone element; details: in vivo; outline: as §1
Rattus norvegicus [3] = species: Rattus norvegicus; assay: Tissue biodistribution into estrogen-primed immature female rat brain at 1 hr low time interval; type: ADME, organism-based; details: in vivo; outline: as §1
Rattus norvegicus [4] = species: Rattus norvegicus; assay: Tissue biodistribution into estrogen-primed immature female rat uterus/muscle at 1 hr blocked time interval; type: ADME, organism-based; details: in vivo; outline: as §1
Rattus norvegicus [5] = species: Rattus norvegicus; assay: Tissue biodistribution into estrogen-primed immature female rat fat at 1 hr low time interval; type: ADME, organism-based, Adipose tissue; details: in vivo; outline: as §1
Rattus norvegicus [6] = species: Rattus norvegicus; assay: Tissue biodistribution into estrogen-primed immature female rat bone at 1 hr blocked time interval; type: ADME, organism-based, Bone element; details: in vivo; outline: as §1
Rattus norvegicus [7] = species: Rattus norvegicus; assay: Tissue biodistribution into estrogen-primed immature female rat uterus/muscle at 3 hr time interval; type: ADME, organism-based; details: in vivo
Rattus norvegicus [8] = species: Rattus norvegicus; assay: Tissue biodistribution into estrogen-primed immature female rat kidney at 1 hr low time interval; type: ADME, organism-based; details: in vivo; outline: as §1
Rattus norvegicus [9] = species: Rattus norvegicus; assay: Tissue biodistribution into estrogen-primed immature female rat blood at 1 hr time interval; type: ADME, organism-based; details: in vivo; outline: as §1
Rattus norvegicus [10] = species: Rattus norvegicus; assay: Tissue biodistribution into estrogen-primed immature female rat liver at 3 hr time interval; type: ADME, organism-based; details: in vivo; outline: as §1
Rattus norvegicus [11] = species: Rattus norvegicus; assay: Tissue biodistribution into estrogen-primed immature female rat uterus/blood at 1 hr blocked time interval; type: ADME, organism-based; details: in vivo; outline: as §1
[12] = target: T1, Progesterone receptor (Homo sapiens) (UniProt P06401); assay: Nonspecific binding affinity against progesterone receptor was estimated relative to compound R5020
T1 sequence (whole entry): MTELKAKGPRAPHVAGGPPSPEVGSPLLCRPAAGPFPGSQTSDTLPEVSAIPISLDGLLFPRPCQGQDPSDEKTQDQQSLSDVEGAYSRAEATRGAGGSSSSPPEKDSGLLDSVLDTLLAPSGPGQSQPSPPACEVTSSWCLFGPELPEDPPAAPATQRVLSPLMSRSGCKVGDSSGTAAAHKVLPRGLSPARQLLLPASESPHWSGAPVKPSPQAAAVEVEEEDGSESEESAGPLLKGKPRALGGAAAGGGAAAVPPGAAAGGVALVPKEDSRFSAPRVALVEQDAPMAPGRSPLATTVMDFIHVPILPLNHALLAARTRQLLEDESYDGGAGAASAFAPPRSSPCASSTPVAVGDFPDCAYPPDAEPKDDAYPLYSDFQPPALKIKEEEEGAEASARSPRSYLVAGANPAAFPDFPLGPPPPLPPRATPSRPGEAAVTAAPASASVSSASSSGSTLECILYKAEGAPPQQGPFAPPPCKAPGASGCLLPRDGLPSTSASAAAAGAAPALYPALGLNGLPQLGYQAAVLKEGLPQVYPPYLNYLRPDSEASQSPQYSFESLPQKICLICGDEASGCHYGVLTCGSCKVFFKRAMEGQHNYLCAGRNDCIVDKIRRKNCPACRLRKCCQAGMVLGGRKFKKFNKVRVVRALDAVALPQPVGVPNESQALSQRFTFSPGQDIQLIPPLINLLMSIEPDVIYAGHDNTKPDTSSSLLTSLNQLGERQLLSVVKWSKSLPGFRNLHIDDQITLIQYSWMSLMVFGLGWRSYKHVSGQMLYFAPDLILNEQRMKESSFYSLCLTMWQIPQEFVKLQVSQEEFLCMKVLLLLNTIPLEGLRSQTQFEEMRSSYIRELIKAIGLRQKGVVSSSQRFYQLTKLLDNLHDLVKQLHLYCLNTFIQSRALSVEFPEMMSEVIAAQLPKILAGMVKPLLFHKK

Rattus norvegicus [13] = species: Rattus norvegicus; assay: Tissue biodistribution into estrogen-primed immature female rat muscle at 1 hr time interval; type: ADME, organism-based; details: in vivo; outline: as §1
Rattus norvegicus [14] = species: Rattus norvegicus; assay: Tissue biodistribution into estrogen-primed immature female rat blood at 1 hr low time interval; type: ADME, organism-based; details: in vivo; outline: as §1
Rattus norvegicus [15] = species: Rattus norvegicus; assay: Tissue biodistribution into estrogen-primed immature female rat ovaries at 1 hr blocked time interval; type: ADME, organism-based; details: in vivo; outline: as §1
Rattus norvegicus [16] = species: Rattus norvegicus; assay: Tissue biodistribution into estrogen-primed immature female rat ovaries at 1 hr time interval; type: ADME, organism-based, Female gonad; details: in vivo; outline: as §1
Rattus norvegicus [17] = species: Rattus norvegicus; assay: Tissue biodistribution into estrogen-primed immature female rat uterus at 1 hr blocked time interval; type: ADME, organism-based; details: in vivo; outline: as §1
Rattus norvegicus [18] = species: Rattus norvegicus; assay: Tissue biodistribution into estrogen-primed immature female rat uterus/muscle at 1 hr low time interval; type: ADME, organism-based; details: in vivo; outline: as §1
Rattus norvegicus [19] = species: Rattus norvegicus; assay: Tissue biodistribution into estrogen-primed immature female rat kidney at 3 hr time interval; type: ADME, organism-based; details: in vivo; outline: as §1
Rattus norvegicus [20] = species: Rattus norvegicus; assay: Tissue biodistribution into estrogen-primed immature female rat muscle at 1 hr low time interval; type: ADME, organism-based; details: in vivo; outline: as §1
Rattus norvegicus [21] = species: Rattus norvegicus; assay: Tissue biodistribution into estrogen-primed immature female rat ovaries at 3 hr time interval; type: ADME, organism-based, Female gonad; details: in vivo; outline: as §1
Rattus norvegicus [22] = species: Rattus norvegicus; assay: Tissue biodistribution into estrogen-primed immature female rat lung at 1 hr low time interval; type: ADME, organism-based; details: in vivo; outline: as §1
Rattus norvegicus [23] = species: Rattus norvegicus; assay: Tissue biodistribution into estrogen-primed immature female rat fat at 3 hr time interval; type: ADME, organism-based, Adipose tissue; details: in vivo; outline: as §1
Rattus norvegicus [24] = species: Rattus norvegicus; assay: Tissue biodistribution into estrogen-primed immature female rat ovaries at 1 hr low time interval; type: ADME, organism-based, Female gonad; details: in vivo; outline: as §1
Rattus norvegicus [25] = species: Rattus norvegicus; assay: Tissue biodistribution into estrogen-primed immature female rat uterus at 1 hr low time interval; type: ADME, organism-based; details: in vivo; outline: as §1
Rattus norvegicus [26] = species: Rattus norvegicus; assay: Tissue biodistribution into estrogen-primed immature female rat lung at 3 hr time interval; type: ADME, organism-based; details: in vivo; outline: as §1

An Injected dose/g (Rattus norvegicus [1]) of 2.38%, an Injected dose/g (Rattus norvegicus [2]) of 0.99% and an Injected dose/g (Rattus norvegicus [3]) of 0.4% were found for `C[C@]12CCC3C(CCC4=CC(=O)CC[C@@H]43)C1C[C@H]1OC(c3ccco3)O[C@]12C(=O)CF` (stereo partly specified) in this work. It also gave a uterus/muscle ratio (Rattus norvegicus [4]) of 2.34, an Injected dose/g (Rattus norvegicus [5]) of 2.15% and an Injected dose/g (Rattus norvegicus [6]) of 1.29%. It also gave a ratio (Rattus norvegicus [7]) of 32.2, an Injected dose/g (Rattus norvegicus [8]) of 1.14% and an Injected dose/g (Rattus norvegicus [9]) of 0.38%. The Injected dose/g (Rattus norvegicus [10]) was 1.65%, the uterus/blood ratio (Rattus norvegicus [11]) was 3.68 and the NSB [12] was 0.83 and 1.06. It also gave an Injected dose/g (Rattus norvegicus [13]) of 0.59%, an Injected dose/g (Rattus norvegicus [14]) of 0.35% and an Injected dose/g (Rattus norvegicus [15]) of 1.65%. The Injected dose/g (Rattus norvegicus [16]) was 2.76%, the Injected dose/g (Rattus norvegicus [17]) was 1.68% and the Injected dose/g (Rattus norvegicus [18]) was 12.85%. For the same molecule, the Injected dose/g (Rattus norvegicus [19]) was 0.73%, the Injected dose/g (Rattus norvegicus [20]) was 0.41% and the Injected dose/g (Rattus norvegicus [21]) was 2.62%. For the same molecule, the Injected dose/g (Rattus norvegicus [22]) was 1.51%, the Injected dose/g (Rattus norvegicus [23]) was 2.36% and the Injected dose/g (Rattus norvegicus [24]) was 2.13%. For the same molecule, the Injected dose/g (Rattus norvegicus [25]) was 5.18% and the Injected dose/g (Rattus norvegicus [26]) was 0.31%.
